Calls of active or inactive are those of the source. The rule behind the calls is not given here.
Tests used:
cells [1] = type: functional, cell-based; details: Mus musculus, GT1-7
[2] = Cytotoxicity against mouse GT1-7 cells at 1 uM; type: cell-based; details: gt1-7, 1 µM
cells [3] = type: functional, cell-based; details: Mus musculus, GT1-7, 72 h
GT1-7 = assay: Effect on cellular form PrP expression in mouse GT1-7 cells; type: functional, cell-based
Method in brief: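 Uninfected GT1-7 mouse neuronal cells (~2 × 10^5 per well) treated 15 h after plating, from 100 mM DMSO stocks diluted in medium (solvent control 0.1%), for 72 h. Lysates in Triton X-100/DOC buffer, normalized to 2 mg protein/ml. PrPC detected by Western blot with SAF32 antibody and ECL, then scanned.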

Mus musculus [4] = assay: Survival of intraventricularly dosed mouse infected with human transmissible spongiform encephalopathies agent Fukuoka1 at 250 ug/kg, after 42 to 70 days post-infection; type: functional
Method in brief: (§1)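 4-week-old male ddY mice inoculated in the right temporal lobe with 20 μl of 10% FK-1 (Fukuoka-1) infected brain homogenate. Drug in 5% glucose/saline (10 mg/ml stock, 0.2-μm filtered) given at 250 μg/kg per day by intraventricular osmotic-pump infusion over the stated d.p.i. window. Vehicle-only controls. Mice examined daily for neurological signs; survival analysed by Kaplan–Meier.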

Mus musculus [5] = assay: Survival of intraventricularly dosed mouse infected with human transmissible spongiform encephalopathies agent Fukuoka1 at 250 ug/kg, after 70 to 98 days post-infection; type: functional
Method in brief: as §1

Mus musculus [6] = species on record: Mus musculus; assay: Binding affinity to recombinant mouse cellular form PrP (23-231)
Mus musculus [7] = species on record: Mus musculus; assay: Stabilization of recombinant mouse cellular form PrP (23-231) conformation at 10 uM

## O=C1C=CC(=O)N1c1ccc(Cc2ccc(N3C(=O)C=CC3=O)c(Cl)c2)cc1Cl
Cells [1]
  IC50: > 100 µM
[2]
  Activity: Toxic

## O=c1n(S(=O)(=O)c2ccc(Cl)cc2)c2ccccc2n1S(=O)(=O)c1ccc(Cl)cc1
Cells [1]
  IC50: > 100 µM
[2]
  Activity: Toxic

## COc1ccccc1C(=O)c1c(C(=O)O)ccc2ccccc12
Cells [1]
  IC50: > 100 µM
[2]
  Activity: Toxic

## Cc1ccc(N2C(=O)c3ccc(C(=O)OCC(C)C)cc3C2=O)cc1C
Cells [1]
  IC50: > 100 µM
[2]
  Activity: Toxic

## O=C(Nc1ccc(I)cc1C(=O)O)c1ccc(Cl)cc1
Cells [1]
  IC50: > 100 µM
[2]
  Activity: Toxic

## CCN(CCO)CCNc1ccc(C)c2sc3ccccc3c(=O)c12
Cells [1]
  IC50: > 100 µM
[2]
  Activity: Toxic

## C=CCSC1=N/C(=C\c2ccccc2Br)C(=O)S1
Cells [1]
  IC50: > 100 µM
[2]
  Activity: Toxic

## Cc1nc2c(n1CCO)C(=O)c1nc(C)n(CCO)c1C2=O
Cells [1]
  IC50: > 100 µM
[2]
  Activity: Toxic

## O=C(O)/C=C/C(=O)Nc1ccc(Cc2ccc(NC(=O)/C=C/C(=O)O)cc2)cc1
Cells [1]
  IC50: > 100 µM
[2]
  Activity: Toxic

## CC(=O)CC(=O)Nc1ccc(Cc2ccc(NC(=O)CC(C)=O)cc2)cc1
Cells [1]
  IC50: > 100 µM
[2]
  Activity: Toxic

## O=C(Nc1ccc(I)cc1)c1ccccc1I
Cells [1]
  IC50: > 100 µM
[2]
  Activity: Toxic

## O=C(Nc1ccc(I)cc1)c1cccc(I)c1
Cells [1]
  IC50: > 100 µM
[2]
  Activity: Toxic

## CCCCOC(=O)c1ccc2c(c1)C(=O)N(c1ccc(Oc3ccccc3)cc1)C2=O
Cells [1]
  IC50: > 100 µM
[2]
  Activity: Toxic

## C=CCc1cc(/C=C2/C(=O)NC(=S)N(CC=C)C2=O)cc(OC)c1O
Cells [1]
  IC50: > 100 µM
[2]
  Activity: Toxic

## O=C(CN1CCCC1)Nc1ccc(Cc2ccc(NC(=O)CN3CCCC3)cc2)cc1
Cells [3]
  IC50: 1.35 µM
GT1-7
  Activity: inactive
Mus musculus [4]
  Survival: 132.3 days
Mus musculus [5]
  Survival: 141.5 days
Mus musculus [6]
  Activity: 3.9 ×10⁻⁶ M
Mus musculus [7]
  Activity: Stable

## COc1ccc(C(=O)NNC(=O)c2ccc(OC)c(I)c2)cc1Br
Cells [1]
  IC50: > 100 µM
[2]
  Activity: Toxic

## Cc1sc(C(O)c2sc(C)c(C)c2I)c(I)c1C
Cells [1]
  IC50: > 100 µM
[2]
  Activity: Toxic

## O=C(N/N=C/c1cc(Cl)cc(Cl)c1O)c1cccc(I)c1
Cells [1]
  IC50: > 100 µM
[2]
  Activity: Toxic

## CC(=O)[C@H]1CC[C@H]2[C@@H]3C[C@H](O)[C@@H]4C[C@H](O)CC[C@]4(C)[C@H]3CC[C@]12C
Cells [1]
  IC50: > 100 µM
[2]
  Activity: Toxic

## COc1ccc(C(=O)N=C2C=C(Br)C(=O)C(Br)=C2)cc1
Cells [1]
  IC50: > 100 µM
[2]
  Activity: Toxic

## O=C(CN1CCOCC1)Nc1ccc(Cc2ccc(NC(=O)CN3CCOCC3)cc2)cc1
Cells [1]
  IC50: > 100 µM
[2]
  Activity: Toxic

## C[C@]12CCC(=O)C=C1CC[C@@H]1[C@@H]2[C@@H](O)C[C@@]2(C)[C@H]1CC[C@]2(O)C(=O)COC(=O)CCC(=O)O [HYDROCORTISONE HEMISUCCINATE ANHYDROUS]
Cells [1]
  IC50: > 100 µM
[2]
  Activity: Toxic

## Cc1ccc(C(=O)Nc2cccc([N+](=O)[O-])c2C)cc1I
Cells [1]
  IC50: > 100 µM
[2]
  Activity: Toxic

## COc1ccc(NC(=O)c2cc(Br)ccc2I)cc1Cl
Cells [1]
  IC50: > 100 µM
[2]
  Activity: Toxic

## O=C(O)c1ccc(C(=O)O)c(C(=O)Nc2ccc3c(c2)-c2ccccc2C3)c1
Cells [1]
  IC50: > 100 µM
[2]
  Activity: Toxic

## CC(=O)Nc1ccc(Cc2ccc(NC(C)=O)cc2)cc1
Cells [1]
  IC50: > 100 µM
[2]
  Activity: Toxic

## O=C(Nc1cc(Cl)c(Cl)cc1Cl)Nc1cc(Cl)c(Cl)cc1Cl
Cells [1]
  IC50: > 100 µM
[2]
  Activity: Toxic

## O=C(CCl)Nc1ccc(Cc2ccc(NC(=O)CCl)cc2)cc1
Cells [1]
  IC50: > 100 µM
[2]
  Activity: Toxic

## O=C(Nc1ccc(NC(=O)c2cccc3ccccc23)cc1)c1cccc2ccccc12
Cells [1]
  IC50: > 100 µM
[2]
  Activity: Toxic

## O=C(CN1CCCCC1)Nc1ccc(Cc2ccc(NC(=O)CN3CCCCC3)cc2)cc1
Cells [1]
  IC50: > 100 µM
[2]
  Activity: Toxic

## O=C(Nc1ccc2ccccc2c1)c1cccc(C(=O)Nc2ccc3ccccc3c2)c1
Cells [1]
  IC50: > 100 µM
[2]
  Activity: Toxic

## O=C(c1ccc(I)c([N+](=O)[O-])c1)c1ccc(I)c([N+](=O)[O-])c1
Cells [1]
  IC50: > 100 µM
[2]
  Activity: Toxic

## O=C(Nc1ccc(Cc2ccc(NC(=O)C(Cl)(Cl)Cl)cc2)cc1)C(Cl)(Cl)Cl
Cells [1]
  IC50: > 100 µM
[2]
  Activity: Toxic

## O=S(=O)(c1cc(Cl)cc(Br)c1O)c1cc(Cl)cc(Br)c1O
Cells [1]
  IC50: > 100 µM
[2]
  Activity: Toxic

## CS(=O)(=O)O[C@H]1C[C@H](n2cc(F)c(=O)[nH]c2=O)O[C@@H]1CO
Cells [1]
  IC50: > 100 µM
[2]
  Activity: Toxic

## CC1CCCN(C(=O)Nc2ccc(Cc3ccc(NC(=O)N4CCCC(C)C4)cc3)cc2)C1 (configuration not stated)
Cells [1]
  IC50: > 100 µM
[2]
  Activity: Toxic

## Cc1c(NC(=O)c2cccc(I)c2)ccc([N+](=O)[O-])c1C
Cells [1]
  IC50: > 100 µM
[2]
  Activity: Toxic

## COc1ccc(C(=O)c2ccc(Br)c([N+](=O)[O-])c2)cc1C
Cells [1]
  IC50: > 100 µM
[2]
  Activity: Toxic

## Cc1ccc(S(=O)(=O)Nc2ccccc2N(C)S(=O)(=O)c2ccc(C)cc2)cc1
Cells [1]
  IC50: > 100 µM
[2]
  Activity: Toxic

## CCCCOC(=O)c1ccc(NC(=O)Nc2cc(C)ccc2C)cc1
Cells [1]
  IC50: > 100 µM
[2]
  Activity: Toxic

## O=C(c1cccc(I)c1)c1cccc(I)c1
Cells [1]
  IC50: > 100 µM
[2]
  Activity: Toxic

## O=C1C=CC(=O)N1c1ccc(Cc2ccc(N3C(=O)C=CC3=O)cc2)cc1
Cells [1]
  IC50: > 100 µM
[2]
  Activity: Toxic

## Cc1ccc(N2C(=O)c3ccc(C(=O)OCC(C)C)cc3C2=O)cc1Cl
Cells [1]
  IC50: > 100 µM
[2]
  Activity: Toxic

## O=C(Nc1ccc(Cc2ccc(NC(=O)c3cccc([N+](=O)[O-])c3)cc2)cc1)c1cccc([N+](=O)[O-])c1
Cells [1]
  IC50: > 100 µM
[2]
  Activity: Toxic
